Published values collected from several papers.
Lines come from different studies, so protocols differ.
Target: Calcium/calmodulin-dependent protein kinase type II subunit delta (CAMK2D, Homo sapiens, UniProt Q13557)

`NS(=O)(=O)c1cc(NC(=O)Cc2ccccc2)ccc1Oc1cccc(Cl)c1` has a remaining binding of 97% (cell-free assay; competition with immobilised ligand; 1 µM).
The inhibition of `Cc1ccc(-n2nc(C(C)(C)C)cc2NC(=O)Nc2ccc(OCCN3CCOCC3)c3ccccc23)cc1` is reported as 22% (enzyme activity; inhibitor; 10 µM).
`CCOC(=O)c1cc2cc(-c3cc(C(=O)NCc4ccc(C(=O)O)cc4)nn3C)ccc2[nH]1` has a remaining binding of 91% (cell-free assay; competition with immobilised ligand; 0.1 µM).
The inhibition of `COc1cccc2c(NCc3ccccc3)nc(-n3c(N)nc4ccccc43)nc12` is reported as -14.3% (target engagement in cells; inhibitor; chemoproteomics; 20 mM).
`O=C(O)[C@@H]1[C@@H](Cn2nnc3ccccc3c2=O)CC[C@H]1C(=O)c1ccc(OCCC2CCOCC2)cc1` has a remaining binding of 100% (cell-free assay; competition with immobilised ligand; 1 µM).
`Cc1ccc(C(=O)Nc2ccc(CN3CCN(C)CC3)c(C(F)(F)F)c2)cc1C#Cc1cnc2cccnn12` gave a remaining activity of 96% (enzyme activity; 23.5 nM).
For `CCCOc1ccc(OC)c(F)c1C(=O)c1ccc(C(=O)N[C@@H]2CNC[C@H]2NC(=O)c2ccc3[nH]ncc3c2)cc1`, the remaining activity was 53% (enzyme activity; inhibitor; 10 µM).
`Cc1cc(NC(=O)c2cccc3cc(-c4cccc5[nH]nc(N)c45)ccc23)ccc1F` gave an activity vs control of 102% (enzyme activity; inhibitor; 0.1 µM).
`C[S+]([O-])c1ccc(-c2nc(-c3ccncc3)c(-c3ccc(F)cc3)[nH]2)cc1` (stereo not shown) has a remaining signal of 103% (cell-free assay; 0.5 µM).
With `CC(C)(C)c1nc2c(s1)c1nc(N)ncc1c1ccc(NS(=O)(=O)c3c(F)cccc3F)c(F)c12` the remaining activity was 96% (enzyme activity; inhibitor; radiometric; 1 µM).
`CC1=C(C#N)[C@@H](c2ccc3[nH]nc(C)c3c2)C(C#N)=C(c2ccc(Cl)cc2)N1` gave a remaining binding of 82.1% (cell-free assay; competition with immobilised ligand; 1 µM).
`Nc1ncnc2occ(-c3ccc(NC(=O)Nc4cc(C(F)(F)F)ccc4F)cc3)c12` has a remaining signal of 94% (cell-free assay; inhibitor; 20 µM).
`CC/C(=N\NC(=O)NCc1cccc(O)c1)c1ccc(O)c(C)c1O` has an inhibition of -4.9% (enzyme activity; inhibitor; 0.1 µM).
`CNCc1ccccc1-c1csc([C@H](C)Nc2nc(C)nc3cc(OC)c(OC)cc23)c1` has a remaining binding of 97% (cell-free assay; competition with immobilised ligand; 1 µM).
`CC(C)(O)[C@H]1CC[C@H](Nc2ccc3ncc(-c4cccc(C(F)(F)F)c4)n3n2)CC1` gave a remaining activity of 81.8% (enzyme activity; inhibitor; 1 µM).
With `CCN(CC)CCNC(=O)c1c(C)[nH]c(/C=C2\C(=O)Nc3ccc(F)cc32)c1C` the inhibition was 96% (enzyme activity; inhibitor; 10 µM).
`O=C1Nc2ccc(Cl)cc2C1=Cc1cc(Cl)c(O)c(Cl)c1` gave a remaining signal of 80.2% (cell-free assay; 0.5 µM).
With `COc1ccc2c(c1)O[C@H](c1ccc(OC)c(OC)c1)C[C@@H]2NC(=O)C1(c2ccc3c(c2)OC(F)(F)O3)CC1` the remaining binding was 100% (cell-free assay; competition with immobilised ligand; 1 µM).
For `CCN(CC)c1ccc(C2=NNC(=O)CC2C)cc1[N+](=O)[O-]` (stereo not shown), the remaining activity was 104% (enzyme activity; inhibitor; 10 µM).
`COc1cc(Nc2c(C#N)cnc3cc(OCCCN4CCN(C)CC4)c(OC)cc23)c(Cl)cc1Cl` has a remaining signal of 94.6% (cell-free assay; 0.5 µM).
For `COc1cc2ncnc(Nc3ccc(Oc4ccccc4)cc3C)c2cc1OC`, the inhibition was 4% (enzyme activity; inhibitor; 1 µM).
`Cc1ccc(Nc2nccc(N(C)c3ccc4c(C)n(C)nc4c3)n2)cc1S(N)(=O)=O` gave an inhibition of 66% (enzyme activity; inhibitor; 10 µM).
The remaining binding of `CC(=O)N1CCC(c2ccc(C(=O)NC(=N)N)cc2C(F)(F)F)CC1` is reported as 100% (cell-free assay; competition with immobilised ligand; 1 µM).
`CNC(=O)c1cc(Oc2ccc(NC(=O)Nc3ccc(Cl)c(C(F)(F)F)c3)cc2)ccn1` has an inhibition of 79% (enzyme activity; inhibitor; 10 µM).
`Cc1sc(C(=O)NC2COC2)cc1-n1cc(NC(=O)Nc2c(F)cccc2Cl)cn1` gave a remaining activity of 91.3% (enzyme activity; inhibitor; 10 µM).
With `Cc1c(NC(=O)c2cc(C(N)=O)nc3cc(F)ccc23)c(C(F)(F)F)nn1Cc1ccc(C#N)cc1` the remaining binding was 90% (cell-free assay; competition with immobilised ligand; 1 µM).
`CCCCNc1ncc2c(-c3ccc(F)cc3)nn(C[C@H]3CC[C@H](N)CC3)c2n1` gave an inhibition of 44.3% (target engagement in cells; inhibitor; chemoproteomics; 20 mM).
With `CCN1CCN(Cc2ccc(NC(=O)c3ccc(C)c(Oc4ccnc5[nH]ccc45)c3)cc2C(F)(F)F)CC1` the inhibition was -12% (target engagement in cells; inhibitor; chemoproteomics; Huh-7; 1 µM).
